Source: PubChem BioAssay (The Scripps Research Institute Molecular Screening Center)
The list is not random: actives were taken first. Their share in the collection is about 4.6%.
CHO parental Ca: counter-screen: ATP calcium response change in parental CHO cells | parental CHO-K1, ATP-induced calcium, Fluo-8 fluorescence | inhibition, % at 5.6 µM | actives 0.63% (n = 330,000);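 active = inhibition above that plate's mean sample inhibition plus 3 SD, cut at about 26% in these data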
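Assay system – parental CHO cells · Reagent – ATP stimulus · Detection – intracellular calcium via Fluo-8 no-wash fluorescent dye · Evaluation – percent inhibition of ATP-evoked calcium rise, normalized to controls · Controls – ATP wells versus no-ATP DMSO wells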
OX1R antag-1: antagonists of human orexin 1 receptor (OX1R); O43613; OX1R-expressing cells, FRET antagonist read-out; inhibition, % at 6.6 µM; actives 1.8% (n = 330,000); in the data active = inhibition mostly above about 38%, no sharp cut-off; inactive = mostly below about 40%
TAAR1 antagonist: human TAAR1 antagonism; actives 1.5% (n = 360,000); CHO RD-HGA16 TAAR1, Fluo-8 calcium fluorescence, antagonist; AID 624466; inhibition, % at 3 µM;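 active = inhibition above a per-plate cutoff, the mean inhibition of test compounds on that plate plus 3 SD, cut at about 49% in these data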
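Assay system: CHO-derived RD-HGA16 cells stably expressing human TAAR1 plus Gα16. Timing: 140 s kinetic read after compound, 140 s after agonist. Technique: kinetic Fluo-8 calcium fluorescence measurement. Measure: % inhibition of agonist calcium response.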
GPR7 antagonist: antagonists of human GPR7 (neuropeptides B/W receptor 1); P48145; GPR7-expressing cells, fluorescence antagonist assay; inhibition, % at 4.4 µM; actives 1.1% (n = 290,000); AID 1861; in the data active = inhibition above about 16%, passing the limit was not always enough;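 also: cells stimulated with the agonist NPW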
Target sequence (P48145 whole entry, looked up): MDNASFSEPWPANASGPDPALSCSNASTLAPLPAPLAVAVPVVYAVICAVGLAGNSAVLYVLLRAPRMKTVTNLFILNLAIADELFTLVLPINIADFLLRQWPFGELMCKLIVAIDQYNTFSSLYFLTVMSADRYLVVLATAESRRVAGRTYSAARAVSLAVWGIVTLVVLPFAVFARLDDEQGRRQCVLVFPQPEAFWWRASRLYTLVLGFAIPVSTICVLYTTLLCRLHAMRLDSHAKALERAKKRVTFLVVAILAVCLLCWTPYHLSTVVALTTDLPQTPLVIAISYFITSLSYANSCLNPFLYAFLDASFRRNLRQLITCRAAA
TAAR1 ag: agonists of human TAAR1 | CHO RD-HGA16 TAAR1, Fluo-8 calcium fluorescence; vehicle wells 0%, saturating PEA agonist 100% | activation, % at 3 µM | actives 0.99% (n = 360,000) | AID 624467;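 active = activation above the mean activation of all test compounds in the run plus 3 SD, cut at about 38% in these data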
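System: CHO-derived RD-HGA16 cells with stable Gα16 and human TAAR1. Times: 17-24 h plating, Fluo-8 75 min 37 °C, 30 min RT. Measured by: calcium-sensitive Fluo-8 signal, excitation 470-495, emission 515-575 nm. Read-out basis: % activation relative to PEA EC100 response. Control set: DMSO and PEA EC100. Repeats: no replicates (n 1).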
OX1R antag-2: blocks the human orexin 1 receptor | CHO/OX1R cells, Fluo-8 calcium fluorescence, orexin A | inhibition, % at 5 µM | actives 0.43% (n = 330,000);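 active = inhibition above its plate's threshold, mean inhibition of all tested compounds on the plate plus 3 SD, cut at about 37% in these data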
OX1R Fluo8 conf: OX1R (human) antagonism, confirmed | shares compounds with OX1R antag-2 | CHO/OX1R cells, orexin A calcium Fluo-8 fluorescence | inhibition, % at 5 µM | actives 38% (n = 1,100); in the data active = inhibition above about 29%
CHO Ca counter: counter-screen: parental CHO calcium response change, triplicate | shares compounds with OX1R antag-2 | parental CHO-K1, ATP-induced calcium, Fluo-8 fluorescence | inhibition, % at 5.6 µM | actives 9.3% (n = 1,100) | AID 492965;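 active = inhibition above a per-plate limit, the mean inhibition of that plate's test compounds plus 3 SD, cut at about 25% in these data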
A number is an active result; - = inactive; . = no result given.

SMILES | CHO parental Ca | OX1R antag-1 | TAAR1 antagonist | GPR7 antagonist | TAAR1 ag | OX1R antag-2 | OX1R Fluo8 conf | CHO Ca counter
O=C1NCC(c2ccccc2)C1C(=O)N/N=C\c1ccc(-c2ccc(Cl)c(Cl)c2)o1 (configuration not stated) | - | - | - | - | - | 52 | 51 | -
O=C(COC(=O)[C@H](Cc1c[nH]c2ccccc12)NC(=O)c1cccs1)NCc1ccccc1 | - | - | - | - | - | - | - | -
CCCC(=O)Nc1ccc(-c2nc3cc(C)c(C)cc3o2)cc1 | - | - | - | - | - | - | - | -
N#C/C(=N\Nc1ccc(Cl)cc1)C(=N)N1CCCCCC1 | - | - | - | - | - | - | - | -
CCOC(=O)/C=c1\s/c(=C\c2ccc3c(c2)OCCO3)c(=O)n1CC(=O)NCC1CCCO1 (configuration not stated) | - | - | - | - | - | 103 | - | -
O=C(COC(=O)c1cccs1)c1ccc2ccccc2c1 | - | - | - | - | - | - | - | -
Cc1ccc(NC(=O)c2cc3ccccc3oc2=N)cc1 | - | - | - | - | - | - | . | .
O=C(OCc1ccccc1)N1Cc2ccnnc2CC1c1ccccc1-c1ccc(C(F)(F)F)cc1 (configuration not stated) | . | . | - | . | - | . | . | .
Cc1cccc2c1cnn2C(=O)CCC(=O)NCc1ccc(F)cc1 | - | - | - | - | - | 49.7 | - | -
Cc1cc(=O)c(C(=O)O)nn1-c1ccccc1Cl | - | - | - | - | - | - | . | .
CC(C)CCSc1cc(NCCO)c([N+](=O)[O-])c2nonc12 | - | - | - | - | - | - | . | .
CCc1cccc2cc3c(N)c(C(=O)Nc4ccc(S(=O)(=O)N5CCCC5)cc4)sc3nc12 | - | - | 65 | - | - | - | - | -
CCn1c(SCC(=O)N2CCCCC2)nc2c1c(=O)n(C)c(=O)n2C | - | - | - | - | - | - | . | .
O=C(NCCc1ccc(Cl)cc1)C1CC(=O)N(CCc2ccccc2)C1 (configuration not stated) | - | - | - | - | - | - | . | .
Cn1c(SCc2ccc(F)cc2Cl)nc2ccccc2c1=O | - | - | - | . | - | - | - | -
O=C(Nc1cccc(Cl)c1)Nc1nc(-c2ccc(Cl)cc2)cs1 | - | - | - | - | - | - | - | 60.1
O=C(c1ccccc1Cl)N1CCC(N2CCC(C(=O)N3CCCC3)CC2)CC1 | - | - | - | - | - | - | . | .
O=C(Nc1ccccc1N1CCCCC1)c1cnccn1 | - | - | - | - | - | - | . | .
Cc1nnc(SCC(=O)NC2CCCc3c2cnn3-c2ccccc2F)o1 (configuration not stated) | - | - | - | - | - | - | . | .
CCC1CCc2sc(C(=O)N(C)CC(=O)Nc3cccc(OC)c3)cc2C1 (configuration not stated) | - | - | - | . | - | - | . | .
COc1ccc2cc([C@H](C)C(=O)OCc3cn(CC(=O)c4ccc(O)cc4)nn3)ccc2c1 | . | . | - | . | - | . | . | .
Cc1ccc(N(CC(O)Cn2c3ccccc3c3ccccc32)S(C)(=O)=O)c(C)c1 (configuration not stated) | - | - | - | - | - | - | . | .
O=C1NCC(c2ccccc2)C1C(=O)N/N=C/c1ccc(Cl)s1 (configuration not stated) | - | - | - | - | - | - | . | .
Cc1ccc(N(C(=O)c2csnn2)C(C(=O)NC(C)(C)C)c2cccnc2)cc1C (configuration not stated) | - | - | - | - | - | - | . | .
CN1CCN(C2=Cc3ccccc3Sc3cc(F)ccc32)CC1 | - | - | - | - | - | - | . | .
